Article PMC8404148 (Endocrine-related cancer, 2021)

Legend:
5097 PDX organoids = assay: Breast cancer PDX organoid growth, 5097 line; format: cell-based, human; conditions: 10 nM single agent, two weeks, vs vehicle
4013 PDX organoids = assay: Breast cancer PDX organoid growth, 4013 line; format: cell-based, human; conditions: SI-12 10 nM, BEZ235 2 nM, two weeks
Procedure, shortened: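 Organoids derived from the 4013 PDX tumour, which came from a patient with triple-negative infiltrating ductal carcinoma. The tumour was passaged in mice eight times before use.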

MCF-7 cells = conditions: read-out: IC50 for suppressing MCF-7 cell growth, ref Wang et al. 2014; cited from earlier work

In the case of `CCN1CCN(Cc2ccc(Nc3ncc(F)c(-c4cc(F)c5nc(C)n(C(C)C)c5c4)n3)nc2)CC1` [Abemaciclib], the organoid numbers (5097 PDX organoids) is reported as “reduced organoid numbers”.

With `Cn1c(=O)n(-c2ccc(C(C)(C)C#N)cc2)c2c3cc(-c4cnc5ccccc5c4)ccc3ncc21` [BEZ235] the “organoid formation, single compound” value (4013 PDX organoids) was “could repress organoid formation”.

In the case of `C[C@]12CC[C@H](O)C[C@H]1CC[C@@H]1[C@@H]2CC[C@]2(C)[C@@H](c3ccc(=O)oc3)CC[C@]12O` [bufalin], the IC50 (MCF-7 cells) is listed as 3.2 nM.
